For data set [1], the target named is Rhodesain (Trypanosoma brucei rhodesiense) (UniProt Q95PM0). In words: Inhibition of recombinant Trypanosoma brucei rhodesain expressed in Pichia pastoris at 10 uM using Z-FR-AMC as substrate and measured at 12 sec interval for 5 mins without preincubation by fluorimetric analysis relative to control. The essentials:
(§1)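 Recombinant rhodesain or cruzain (1 nM) in 0.1 M sodium acetate pH 5.5, 0.01% Triton X-100, 1 mM β-mercaptoethanol. Compound at a single concentration, either without or after 10 min enzyme pre-incubation. Z-FR-AMC 2.5 µM, read at 340/440 nm every 12 s for 5 min. Inhibition is relative to DMSO, with E-64 as positive control. Done in duplicate (primary screen) or triplicate.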

The target is the same in data set [2]. The data set is described as follows: Inhibition of recombinant Trypanosoma brucei rhodesain expressed in Pichia pastoris at 5 uM using Z-FR-AMC as substrate preincubated for 10 mins followed by substrate addition and measured at 12 sec interval for 5 mins by fluorimetric analysis relative to control. The settings on record: time 15.0 min. The essentials: (§2)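 Recombinant rhodesain or cruzain (1 nM) in 0.1 M sodium acetate pH 5.5, 0.01% Triton X-100, 1 mM β-mercaptoethanol. Compound at a single concentration, either without or after 10 min enzyme pre-incubation. Inhibition is relative to DMSO, with E-64 as positive control. Done in duplicate (primary screen) or triplicate.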

Data set [3] addresses Cruzipain (Trypanosoma cruzi) (UniProt P25779). The data set is described as follows: Inhibition of recombinant Trypanosoma cruzi cruzain at 50 uM preincubated for 10 mins in presence of 0.1% Triton X-100 relative to control. The essentials:
(§3)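 To test detergent sensitivity, cruzain was pre-incubated 10 min at room temperature with compound with no Triton X-100, 0.01% or 0.1% Triton X-100. Cleavage of Z-FR-AMC was then followed at pH 5.5 in acetate buffer. Percent inhibition was compared across detergent levels.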

Data set [4] has the same target. The data set is described as follows: Inhibition of recombinant Trypanosoma cruzi cruzain at 50 uM preincubated with enzyme for 5 mins followed by substrate addition in absence of BSA relative to control. Summed up:
(§4)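 For BSA sensitivity, compound was held 5 min with BSA (2 mg/mL in 0.001% Triton X-100), then 5 min with 1 nM cruzain, before substrate was added and activity monitored. Parallel runs omitted BSA under otherwise identical conditions.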

The target is the same in data set [5]. The data set is described as follows: Inhibition of recombinant Trypanosoma cruzi cruzain at 100 uM using Z-FR-AMC as substrate preincubated for 10 mins followed by substrate addition and measured at 12 sec interval for 5 mins by fluorimetric analysis relative to control. The settings on record: time 15.0 min. Summed up:
as §1

Data set [6] has the same target. In words: Inhibition of recombinant Trypanosoma cruzi cruzain at 10 uM using Z-FR-AMC as substrate preincubated for 10 mins followed by substrate addition and measured at 12 sec interval for 5 mins by fluorimetric analysis relative to control. The settings on record: time 15.0 min. The essentials:
as §1

Data set [7] deals with T1, Cruzipain (Trypanosoma cruzi, UniProt P25779). The data set is described as follows: Inhibition of recombinant Trypanosoma cruzi cruzain using Z-FR-AMC as substrate and measured at 12 sec interval for 5 mins without preincubation by fluorimetric analysis. Summed up:
(§5)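 Cruzain (recombinant, 1 nM) in 0.1 M sodium acetate pH 5.5 with 0.01% Triton X-100 and 1 mM β-mercaptoethanol; Z-FR-AMC 2.5 µM, read at 340/440 nm every 12 s for 5 min, with or without 10 min enzyme–compound pre-incubation. […] For mechanism and Ki, 0.3–20.0 µM substrate and five inhibitor levels were used, with Lineweaver-Burk plots.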

The target of data set [8] is Cruzipain (Trypanosoma cruzi) (UniProt P25779). In words: Inhibition of recombinant Trypanosoma cruzi cruzain at 5 uM using Z-FR-AMC as substrate preincubated for 10 mins followed by substrate addition and measured at 12 sec interval for 5 mins by fluorimetric analysis relative to control. The note with it: time 15.0 min. Summed up: as §2
Cruzipain (Trypanosoma cruzi), sequence (P25779 123-467 limits assumed): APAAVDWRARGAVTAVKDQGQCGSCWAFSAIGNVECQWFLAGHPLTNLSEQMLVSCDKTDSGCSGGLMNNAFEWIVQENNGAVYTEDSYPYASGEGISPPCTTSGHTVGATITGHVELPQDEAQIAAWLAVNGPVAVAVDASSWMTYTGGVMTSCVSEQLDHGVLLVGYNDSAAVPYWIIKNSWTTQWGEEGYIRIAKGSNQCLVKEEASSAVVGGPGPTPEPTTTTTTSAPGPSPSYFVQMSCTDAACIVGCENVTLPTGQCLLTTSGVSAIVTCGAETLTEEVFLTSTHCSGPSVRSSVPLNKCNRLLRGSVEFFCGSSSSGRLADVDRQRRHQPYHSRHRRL
The target is the same in data set [9]. In words: Inhibition of recombinant Trypanosoma cruzi cruzain at 10 uM using Z-FR-AMC as substrate and measured at 12 sec interval for 5 mins without preincubation by fluorimetric analysis relative to control. Summed up:
as §1

Data set [10] deals with T1, Cruzipain. The data set is described as follows: Competitive inhibition of recombinant Trypanosoma cruzi cruzain by Lineweaver-Burk plot analysis. The essentials:
as §5

In data set [11] the target is T2, cathepsin B (Rattus norvegicus, UniProt P00787). The data set is described as follows: Inhibition of rat cathepsin B at 50 uM using Z-FR-AMC as substrate measured after 15 mins without preincubation by microplate reader based assay relative to control. The settings on record: probe Z-FR-AMC. Summed up: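 Rat cathepsin B (20 nM) at 25°C in 100 mM sodium phosphate, 100 mM NaCl, 1 mM EDTA, 1 mM DTT, 0.01% CHAPS. Compound pre-incubated 0 or 5 min with enzyme; Z-FR-AMC 50 µM, ex 380/em 440 nm, monitored 15 min. Inhibition is versus 2% DMSO, with 1 µM E64 control. Two independent experiments in triplicate.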
T2 sequence (P00787 whole entry): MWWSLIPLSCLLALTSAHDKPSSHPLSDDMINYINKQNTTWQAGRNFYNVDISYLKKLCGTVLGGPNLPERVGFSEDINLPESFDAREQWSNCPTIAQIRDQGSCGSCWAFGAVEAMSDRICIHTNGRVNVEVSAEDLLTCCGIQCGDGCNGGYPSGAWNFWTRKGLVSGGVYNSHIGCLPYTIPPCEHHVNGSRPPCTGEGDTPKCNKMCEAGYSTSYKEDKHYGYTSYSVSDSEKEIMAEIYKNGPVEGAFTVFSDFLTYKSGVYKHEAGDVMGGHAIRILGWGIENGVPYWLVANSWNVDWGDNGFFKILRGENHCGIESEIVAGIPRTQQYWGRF

A further data set relates to Trypanosoma cruzi. The data set is described as follows: Trypanocidal activity against Trypanosoma cruzi Y strain trypomastigotes infected in C57BL/6 mouse peritoneal macrophage assessed as reduction in number of trypomastigotes release at 50 uM and measured after day 3 to day 11 post-infection by Neubauer chamber method. Type of data set: functional, organism-based. The note with it: time 11.0 day. Summed up: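 Thioglycolate-elicited peritoneal macrophages from female C57BL/6 mice, 2 × 10^5/well, infected 2 h at 37°C with Y strain trypomastigotes at 5:1 (parasite:cell) and washed. They were then held with compound (3.125–50 µM) or IFN-γ 100 ng/mL. Trypomastigotes released into the supernatant were counted in a Neubauer chamber at several days after infection. Three independent experiments, each in triplicate.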

Data set [12] concerns the target Cruzipain (Trypanosoma cruzi) (UniProt P25779). In words: Inhibition of recombinant Trypanosoma cruzi cruzain at 50 uM preincubated with BSA for 5 mins followed by incubation with enzyme for 5 mins followed by substrate addition relative to control. The settings on record: time 10.0 min. The essentials: as §4
Data set [13] has as its target Rhodesain (Trypanosoma brucei rhodesiense) (UniProt Q95PM0). In words: Inhibition of recombinant Trypanosoma brucei rhodesain expressed in Pichia pastoris at 100 uM using Z-FR-AMC as substrate preincubated for 10 mins followed by substrate addition and measured at 12 sec interval for 5 mins by fluorimetric analysis relative to control. The settings on record: time 15.0 min. The essentials:
(§6)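 Run with no pre-incubation or with 10 min enzyme-compound pre-incubation. Fluorescence read at 340/440 nm. Concentration was set by solubility under assay conditions. Inhibition is against DMSO, with E-64 as positive control; triplicate.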

For data set [14], the target named is Cruzipain (Trypanosoma cruzi) (UniProt P25779). In words: Inhibition of recombinant Trypanosoma cruzi cruzain at 5 uM using Z-FR-AMC as substrate and measured at 12 sec interval for 5 mins without preincubation by fluorimetric analysis relative to control. Summed up:
as §2

For data set [15], the target named is T2, cathepsin B. In words: Inhibition of rat cathepsin B at 50 uM using Z-FR-AMC as substrate preincubated for 5 mins followed by substrate addition and measured after 15 mins by microplate reader based assay relative to control. The note with it: probe Z-FR-AMC.
Data set [16] concerns the target Rhodesain (Trypanosoma brucei rhodesiense) (UniProt Q95PM0). In words: Inhibition of recombinant Trypanosoma brucei rhodesain expressed in Pichia pastoris at 10 uM using Z-FR-AMC as substrate preincubated for 10 mins followed by substrate addition and measured at 12 sec interval for 5 mins by fluorimetric analysis relative to control. The note with it: time 15.0 min. The essentials:
as §1

The target of another data set is Rhodesain (Trypanosoma brucei rhodesiense, UniProt Q95PM0). The data set is described as follows: Inhibition of recombinant Trypanosoma brucei rhodesain expressed in Pichia pastoris using Z-FR-AMC as substrate and measured at 12 sec interval for 5 mins without preincubation by fluorimetric analysis. The essentials:
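Rhodesain (1 nM) with Z-FR-AMC (2.5 µM) in 0.1 M sodium acetate pH 5.5, 0.01% Triton X-100, 1 mM β-mercaptoethanol, with or without 10 min enzyme-compound pre-incubation. Fluorescence read at 340/440 nm. IC50 by four-parameter nonlinear regression from at least six concentrations in triplicate, with at least two independent runs. Mean ± SEM reported.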

The target in data set [17] is Cruzipain (Trypanosoma cruzi) (UniProt P25779). The data set is described as follows: Inhibition of recombinant Trypanosoma cruzi cruzain at 50 uM preincubated for 10 mins in absence of Triton X-100 relative to control. The essentials:
as §3

Data set [18] has as its target T3, cathepsin S (Homo sapiens, UniProt P25774). In words: Inhibition of recombinant human cathepsin S expressed in Escherichia coli at 50 uM using Z-VVR-AMC as substrate preincubated for 10 mins followed by substrate addition and measured after 15 mins by microplate reader based assay relative to control. The note with it: probe Z-VVR-AMC, in the assay text read “preincubated for 5 mins” for “preincubated for 10 mins”, time 20 min. The essentials:
(§7)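 Run with or without 5 min compound–enzyme pre-incubation. AMC fluorescence at 380/460 nm over 15 min. Inhibition relative to DMSO (2% final); E64 1 µM as positive control. Two independent experiments, each in triplicate.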

Data set [19] has as its target Rhodesain (Trypanosoma brucei rhodesiense) (UniProt Q95PM0). In words: Inhibition of recombinant Trypanosoma brucei rhodesain expressed in Pichia pastoris at 100 uM using Z-FR-AMC as substrate and measured at 12 sec interval for 5 mins without preincubation by fluorimetric analysis relative to control. Summed up: as §6
For data set [20], the target named is Cruzipain (Trypanosoma cruzi) (UniProt P25779). The data set is described as follows: Inhibition of recombinant Trypanosoma cruzi cruzain at 50 uM preincubated for 10 mins in presence of 0.01% Triton X-100 relative to control. Summed up: as §3
For data set [21] the target is unchanged. In words: Inhibition of recombinant Trypanosoma cruzi cruzain at 100 uM using Z-FR-AMC as substrate and measured at 12 sec interval for 5 mins without preincubation by fluorimetric analysis relative to control. The essentials:
as §1

The target in data set [22] is Rhodesain (Trypanosoma brucei rhodesiense) (UniProt Q95PM0). In words: Inhibition of recombinant Trypanosoma brucei rhodesain expressed in Pichia pastoris at 5 uM using Z-FR-AMC as substrate and measured at 12 sec interval for 5 mins without preincubation by fluorimetric analysis relative to control. The essentials: as §2
Rhodesain (Trypanosoma brucei rhodesiense), sequence (Q95PM0 1-450): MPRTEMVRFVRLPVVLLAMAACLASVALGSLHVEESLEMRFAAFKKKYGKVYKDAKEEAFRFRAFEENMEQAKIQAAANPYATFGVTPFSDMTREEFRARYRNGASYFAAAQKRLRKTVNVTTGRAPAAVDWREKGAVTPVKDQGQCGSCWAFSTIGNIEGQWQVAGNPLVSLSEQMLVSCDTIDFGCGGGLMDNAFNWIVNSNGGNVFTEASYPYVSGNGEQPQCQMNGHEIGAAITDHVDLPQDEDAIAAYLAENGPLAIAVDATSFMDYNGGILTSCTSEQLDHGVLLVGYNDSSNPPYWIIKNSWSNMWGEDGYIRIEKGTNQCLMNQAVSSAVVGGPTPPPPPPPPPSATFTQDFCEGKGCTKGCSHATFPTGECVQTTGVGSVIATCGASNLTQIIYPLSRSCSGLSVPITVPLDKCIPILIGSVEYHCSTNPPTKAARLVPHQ
For data set [23], the target named is T3, cathepsin S. The data set is described as follows: Inhibition of recombinant human cathepsin S expressed in Escherichia coli at 50 uM using Z-VVR-AMC as substrate and measured after 15 mins without preincubation by microplate reader based assay relative to control. The note with it: probe Z-VVR-AMC. The essentials:
as §7

Data set [24] addresses T2, cathepsin B. The data set is described as follows: Inhibition of rat cathepsin B at 1 uM using Z-FR-AMC as substrate measured after 15 mins without preincubation by microplate reader based assay relative to control. The settings on record: probe Z-FR-AMC.
Data set [25] concerns the target T2, cathepsin B. In words: Inhibition of rat cathepsin B at 1 uM using Z-FR-AMC as substrate preincubated for 5 mins followed by substrate addition and measured after 15 mins by microplate reader based assay relative to control. The settings on record: probe Z-FR-AMC.
For data set [26], the target named is T3, cathepsin S. The data set is described as follows: Inhibition of recombinant human cathepsin S expressed in Escherichia coli at 1 uM using Z-VVR-AMC as substrate and measured after 15 mins without preincubation by microplate reader based assay relative to control. The note with it: probe Z-VVR-AMC.
Data set [27] deals with Rhodesain (Trypanosoma brucei rhodesiense) (UniProt Q95PM0). In words: Inhibition of recombinant Trypanosoma brucei rhodesain expressed in Pichia pastoris at 0.5 uM using Z-FR-AMC as substrate and measured at 12 sec interval for 5 mins without preincubation by fluorimetric analysis relative to control. Summed up:
as §1

Data set [28] deals with T3, cathepsin S. In words: Inhibition of recombinant human cathepsin S expressed in Escherichia coli at 1 uM using Z-VVR-AMC as substrate preincubated for 10 mins followed by substrate addition and measured after 15 mins by microplate reader based assay relative to control. The settings on record: probe Z-VVR-AMC, in the assay text read “preincubated for 5 mins” for “preincubated for 10 mins”, time 20 min. Summed up: as §7

The structures appear in SMILES notation. Active and inactive are the calls of the source. The rule behind the calls is not given here.

T3 sequence (P25774 whole entry): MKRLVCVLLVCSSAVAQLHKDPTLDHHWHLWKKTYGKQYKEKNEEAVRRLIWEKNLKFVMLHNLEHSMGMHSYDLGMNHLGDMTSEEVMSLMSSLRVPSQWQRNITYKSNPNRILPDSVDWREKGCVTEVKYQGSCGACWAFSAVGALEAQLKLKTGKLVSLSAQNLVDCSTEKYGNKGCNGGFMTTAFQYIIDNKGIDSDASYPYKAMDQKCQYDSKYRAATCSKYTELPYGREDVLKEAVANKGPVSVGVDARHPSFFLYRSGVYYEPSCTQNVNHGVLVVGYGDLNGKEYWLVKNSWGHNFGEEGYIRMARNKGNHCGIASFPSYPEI
T1 sequence (P25779 whole entry): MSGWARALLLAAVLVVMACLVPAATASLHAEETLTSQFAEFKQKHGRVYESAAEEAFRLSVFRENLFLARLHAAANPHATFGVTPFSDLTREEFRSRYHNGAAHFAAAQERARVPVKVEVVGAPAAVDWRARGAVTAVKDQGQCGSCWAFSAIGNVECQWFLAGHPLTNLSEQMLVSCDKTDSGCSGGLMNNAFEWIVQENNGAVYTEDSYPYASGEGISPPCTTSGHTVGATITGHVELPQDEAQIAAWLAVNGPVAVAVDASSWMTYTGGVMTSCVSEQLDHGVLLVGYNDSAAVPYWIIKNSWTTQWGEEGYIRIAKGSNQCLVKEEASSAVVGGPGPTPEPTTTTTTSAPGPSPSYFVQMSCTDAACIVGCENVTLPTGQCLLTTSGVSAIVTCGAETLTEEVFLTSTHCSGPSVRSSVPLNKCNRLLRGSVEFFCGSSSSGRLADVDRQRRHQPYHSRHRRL
Rhodesain, sequence (Q95PM0 whole entry): as the sequence (Q95PM0 1-450) above

Regarding `c1ccc(CNc2nc(Nc3ccccc3)nc3ccccc23)cc1`, the inhibition in data set [1] came out at 14%; in data set [2], 82.8%; in data set [3] it was 28.1%; in data set [4] it was 70.2%; in [5], 90%; in [6] it was 57%. Also, the inhibition in data set [8] turned out to be 82.3%; in data set [9] it was 62%; in data set [12] it was 64.4%; in data set [13], 94%; in data set [14], 70.8%; in data set [16], 9%. Moreover, the inhibition was 82.4% in data set [17]; 85% in [19]; 89.8% in data set [20]; 91% in data set [21]; 67.1% in data set [22]. The IC50 was found to be 9 µM on Cruzipain [7] and 30 µM on Rhodesain. Further, the Ki at Cruzipain [10] came to 1.4 µM. In addition, the inhibition at 0.25 h, 50 µM against cathepsin B [11] was 28.6%; against cathepsin B [15] it was 27.5%; at cathepsin S [18] it was 4.5%; at cathepsin S [23], 14.8%. Besides, the outcome in the data set with Trypanosoma cruzi was Active.
Turning to `CC(C)C[C@H](NC(=O)[C@H]1O[C@@H]1C(=O)O)C(=O)NCCCCN=C(N)N` [E-64], the inhibition at 0.25 h, 1 µM is 99.1% at cathepsin B [24], 100% against cathepsin B [25], 99.9% at cathepsin S [26] and 99.9% on cathepsin S [28]. The inhibition in data set [27] was 36%.

The record behind these values is ChEMBL document CHEMBL4665666, “Discovery and characterization of trypanocidal cysteine protease inhibitors from the 'malaria box'” (Eur J Med Chem, 2019).
